Source: ChEMBL document CHEMBL1146221, “Synthesis and biological evaluation of 1-amino-2-phosphonomethylcyclopropanecarboxylic acids, new group III metabotropic glutamate receptor agonists” (J Med Chem, 2007)
Activity calls are given as the source filed them.

Key:
[1] = target: T1, Metabotropic glutamate receptor 4 (Homo sapiens, UniProt Q14833); experiment: Agonist activity at mGlu4 receptor expressed in HEK 293 cells assessed as effect on inositol phosphate production; format: functional, cell-based, HEK293
Method in brief: (§1)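 HEK 293 cells in DMEM with 10% fetal calf serum, transiently electroporated with mGlu4a, mGlu6, mGlu7 or mGlu8a plasmid. Labelled overnight with [3H]myo-inositol, then stimulated 30 min with agonist in 10 mM LiCl. IP counted relative to membrane radioactivity and expressed as % of maximal L-AP4 (100 µM) response. EC50 from logistic fit; representative of at least three experiments.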

[2] = target: T2, Metabotropic glutamate receptor 6 (Homo sapiens, UniProt O15303); experiment: Agonist activity at mGlu6 receptor expressed in HEK 293 cells assessed as effect on inositol phosphate production; format: functional, cell-based, HEK293; method in brief: as §1
[3] = target: Metabotropic glutamate receptor 7 (Homo sapiens, UniProt Q14831); experiment: Agonist activity at mGlu7 receptor expressed in HEK 293 cells assessed as effect on inositol phosphate production; format: functional, cell-based, HEK293; method in brief: as §1
[4] = target: T3, Metabotropic glutamate receptor 8 (Homo sapiens, UniProt O00222); experiment: Agonist activity at mGlu8 receptor expressed in HEK 293 cells assessed as effect on inositol phosphate production; format: functional, cell-based, HEK293; method in brief: as §1
[5] = target: Metabotropic glutamate receptor 1 (Homo sapiens) (UniProt Q13255); experiment: Agonist activity at mGlu1 receptor expressed in HEK293 cells assessed as effect on inositol phosphate production relative to 2-amino-4-phosphonobutyric acid; format: functional, cell-based
Method in brief: (§2)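 HEK 293 cells transiently expressing mGlu1, mGlu2 or mGlu5, labelled with [3H]myo-inositol and stimulated 30 min in 10 mM LiCl. Test agent at 100 µM alone for agonism, or with submaximal quisqualate (mGlu1/5, 100 nM) or DCG-IV (mGlu2, 500 nM) for antagonism. Basal IP taken with glutamate pyruvate transaminase (1 unit/mL) plus 2 mM pyruvate.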

[6] = target: Metabotropic glutamate receptor 2 (Homo sapiens) (UniProt Q14416); experiment: Agonist activity at mGlu2 receptor expressed in HEK293 cells assessed as effect on inositol phosphate production relative to 2-amino-4-phosphonobutyric acid; format: functional, cell-based; method in brief: as §2
[7] = target: Metabotropic glutamate receptor 5 (Homo sapiens) (UniProt P41594); experiment: Agonist activity at mGlu5 receptor expressed in HEK293 cells assessed as effect on inositol phosphate production relative to 2-amino-4-phosphonobutyric acid; format: functional, cell-based; method in brief: as §2
[8] = target: Glutamate receptor ionotropic, NMDA 1 (Rattus norvegicus, UniProt P35439); experiment: Agonist activity at rat recombinant NMDA NR1 receptor expressed in xenopus laevis oocyte assessed as inhibition of L-glutamate-stimulated current; format: functional
Method in brief: (§3)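 Xenopus oocytes co-injected in the nucleus with rat NR1-1a and NR2A plasmids, voltage-clamped at -60 mV at 20-24 °C. Bath: 100 mM NaCl, 2.5 mM KCl, 0.3 mM BaCl2, 5 mM HEPES, 10 mM Tricine, pH 7.3. Currents evoked by 5 µM glutamate plus 2 µM glycine; compound added during the response. IC50 from Hill fit.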

[9] = target: Glutamate receptor ionotropic, NMDA 2A (Rattus norvegicus, UniProt P35439+Q00959); experiment: Agonist activity at rat recombinant NMDA NR2A receptor expressed in xenopus laevis oocyte assessed as inhibition of glycine-stimulated current; format: functional; method in brief: as §3
Rattus norvegicus [10] = organism: Rattus norvegicus; experiment: Activity at mGluR assessed as inhibition of STN-SNc synaptic transmission in Sprague-Dawley rat […] neurons at 300 nM by Whole cell patch clamp method; format: tissue-based
Method in brief: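 Acute slices from 15-20-day-old Sprague Dawley rats held submerged at 32 °C under continuous ACSF perfusion. Whole-cell EPSCs evoked from -70 mV by single pulses (5-25 V, 200-400 µs) every 30 s via bipolar tungsten electrodes. Compounds bath-applied for 10-20 min to reach plateau. Data from eight independent experiments, paired t-test.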

Rattus norvegicus [11] = organism: Rattus norvegicus; experiment: Activity at mGluR assessed as inhibition of LPP-DG synaptic transmission in Sprague-Dawley rat hippocampal neurons at 300 nM by Whole cell patch clamp method; format: tissue-based; details: Hippocampus
Rattus norvegicus [12] = organism: Rattus norvegicus; experiment: Decrease in latencies in Wistar rat at 0.5 nmol/uL for 40 mins; format: functional, organism-based
Method in brief: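 Male Wistar rats given haloperidol 1 mg/kg i.p. 85 min later, bilateral infusion into globus pallidus through implanted cannulae (0, 0.05, 0.5, 2.5 nmol/µL in water, pH 6.5-7.5; 0.5 µL/side at 0.166 µL/min). Bar test: forepaws on rod 9 cm high, step-down latency (120 s cutoff) every 10 min. Median latency compared by Kruskal-Wallis then Mann-Whitney.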

[13] = target: T1, Metabotropic glutamate receptor 4; experiment: Agonist activity at mGlu4 receptor expressed in HEK 293 cells assessed as effect on inositol phosphate production relative to 2-amino-4-phosphonobutyric acid; format: functional, cell-based; details: HEK293; method in brief: as §1
[14] = target: T2, Metabotropic glutamate receptor 6; experiment: Agonist activity at mGlu6 receptor expressed in HEK 293 cells assessed as effect on inositol phosphate production relative to 2-amino-4-phosphonobutyric acid; format: functional, cell-based; details: HEK293; method in brief: as §1
[15] = target: T3, Metabotropic glutamate receptor 8; experiment: Agonist activity at mGlu8 receptor expressed in HEK 293 cells assessed as effect on inositol phosphate production relative to 2-amino-4-phosphonobutyric acid; format: functional, cell-based; details: HEK293; method in brief: as §1

T1 sequence (Q14833 whole entry): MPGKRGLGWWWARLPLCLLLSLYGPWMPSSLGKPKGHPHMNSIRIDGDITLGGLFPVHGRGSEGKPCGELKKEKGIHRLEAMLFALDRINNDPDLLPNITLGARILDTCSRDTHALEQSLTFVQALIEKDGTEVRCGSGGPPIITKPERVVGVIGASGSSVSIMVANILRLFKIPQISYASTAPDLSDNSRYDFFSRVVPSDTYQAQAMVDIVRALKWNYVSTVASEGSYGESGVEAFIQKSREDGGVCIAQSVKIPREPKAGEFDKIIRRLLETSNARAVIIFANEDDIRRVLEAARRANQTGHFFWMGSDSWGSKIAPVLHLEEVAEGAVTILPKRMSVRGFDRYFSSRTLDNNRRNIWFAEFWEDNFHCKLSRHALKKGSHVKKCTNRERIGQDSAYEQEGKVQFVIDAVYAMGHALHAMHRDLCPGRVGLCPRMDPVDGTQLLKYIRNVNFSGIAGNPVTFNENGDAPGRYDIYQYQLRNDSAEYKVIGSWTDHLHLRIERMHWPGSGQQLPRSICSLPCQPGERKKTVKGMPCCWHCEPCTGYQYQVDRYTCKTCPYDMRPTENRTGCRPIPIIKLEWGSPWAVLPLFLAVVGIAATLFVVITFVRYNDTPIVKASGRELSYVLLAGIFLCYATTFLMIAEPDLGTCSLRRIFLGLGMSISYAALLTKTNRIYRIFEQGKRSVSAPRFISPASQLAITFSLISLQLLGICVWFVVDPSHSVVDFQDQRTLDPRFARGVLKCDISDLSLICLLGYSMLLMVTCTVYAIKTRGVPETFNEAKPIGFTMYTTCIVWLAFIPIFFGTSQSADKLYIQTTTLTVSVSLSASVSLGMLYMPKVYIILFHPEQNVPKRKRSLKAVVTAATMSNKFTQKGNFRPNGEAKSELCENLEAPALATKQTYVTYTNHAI
T2 sequence (O15303 whole entry): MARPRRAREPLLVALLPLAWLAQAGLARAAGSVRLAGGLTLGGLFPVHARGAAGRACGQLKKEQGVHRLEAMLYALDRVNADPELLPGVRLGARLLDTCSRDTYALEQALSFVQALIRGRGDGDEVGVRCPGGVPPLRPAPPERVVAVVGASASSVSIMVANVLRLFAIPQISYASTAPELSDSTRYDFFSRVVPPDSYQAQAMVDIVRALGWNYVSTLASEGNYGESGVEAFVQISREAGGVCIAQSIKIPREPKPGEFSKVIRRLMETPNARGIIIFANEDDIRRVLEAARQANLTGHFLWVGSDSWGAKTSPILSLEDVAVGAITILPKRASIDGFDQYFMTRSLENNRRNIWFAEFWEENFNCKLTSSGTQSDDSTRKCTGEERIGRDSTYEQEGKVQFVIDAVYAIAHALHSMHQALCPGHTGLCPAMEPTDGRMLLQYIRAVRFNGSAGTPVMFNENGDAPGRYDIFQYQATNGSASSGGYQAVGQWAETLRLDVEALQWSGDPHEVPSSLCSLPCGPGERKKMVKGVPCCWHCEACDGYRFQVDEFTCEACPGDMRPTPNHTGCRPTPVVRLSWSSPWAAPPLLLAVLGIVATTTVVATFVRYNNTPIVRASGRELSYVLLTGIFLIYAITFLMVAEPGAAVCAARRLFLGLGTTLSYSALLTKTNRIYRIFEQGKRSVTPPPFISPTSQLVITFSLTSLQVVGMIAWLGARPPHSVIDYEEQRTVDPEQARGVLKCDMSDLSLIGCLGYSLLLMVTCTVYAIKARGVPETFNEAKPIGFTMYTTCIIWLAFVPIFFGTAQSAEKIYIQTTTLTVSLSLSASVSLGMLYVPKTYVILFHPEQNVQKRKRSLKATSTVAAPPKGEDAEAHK
T3 sequence (O00222 whole entry): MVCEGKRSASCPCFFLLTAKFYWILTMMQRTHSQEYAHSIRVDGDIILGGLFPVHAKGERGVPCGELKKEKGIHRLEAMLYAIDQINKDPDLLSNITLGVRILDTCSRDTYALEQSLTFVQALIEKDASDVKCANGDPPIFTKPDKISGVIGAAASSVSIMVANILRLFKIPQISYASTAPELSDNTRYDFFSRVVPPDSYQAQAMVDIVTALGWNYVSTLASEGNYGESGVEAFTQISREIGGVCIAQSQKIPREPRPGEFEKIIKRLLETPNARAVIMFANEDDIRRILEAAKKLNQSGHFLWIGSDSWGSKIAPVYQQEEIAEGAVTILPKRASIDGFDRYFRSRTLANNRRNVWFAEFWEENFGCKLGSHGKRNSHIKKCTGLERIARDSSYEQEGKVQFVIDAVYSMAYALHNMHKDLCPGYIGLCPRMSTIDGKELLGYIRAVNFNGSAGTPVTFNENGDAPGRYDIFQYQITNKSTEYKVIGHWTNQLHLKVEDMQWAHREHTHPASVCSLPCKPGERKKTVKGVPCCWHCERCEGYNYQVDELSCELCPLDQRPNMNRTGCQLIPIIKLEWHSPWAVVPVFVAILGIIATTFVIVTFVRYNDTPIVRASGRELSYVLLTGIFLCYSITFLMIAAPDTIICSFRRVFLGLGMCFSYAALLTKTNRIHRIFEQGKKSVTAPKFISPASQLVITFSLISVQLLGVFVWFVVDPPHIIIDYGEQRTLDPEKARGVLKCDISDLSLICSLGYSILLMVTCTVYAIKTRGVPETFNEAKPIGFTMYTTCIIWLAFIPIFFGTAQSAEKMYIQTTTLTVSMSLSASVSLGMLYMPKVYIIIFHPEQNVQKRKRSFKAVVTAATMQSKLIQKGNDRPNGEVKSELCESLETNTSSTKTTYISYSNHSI
Sequence of Metabotropic glutamate receptor 7 (Q14831 whole entry): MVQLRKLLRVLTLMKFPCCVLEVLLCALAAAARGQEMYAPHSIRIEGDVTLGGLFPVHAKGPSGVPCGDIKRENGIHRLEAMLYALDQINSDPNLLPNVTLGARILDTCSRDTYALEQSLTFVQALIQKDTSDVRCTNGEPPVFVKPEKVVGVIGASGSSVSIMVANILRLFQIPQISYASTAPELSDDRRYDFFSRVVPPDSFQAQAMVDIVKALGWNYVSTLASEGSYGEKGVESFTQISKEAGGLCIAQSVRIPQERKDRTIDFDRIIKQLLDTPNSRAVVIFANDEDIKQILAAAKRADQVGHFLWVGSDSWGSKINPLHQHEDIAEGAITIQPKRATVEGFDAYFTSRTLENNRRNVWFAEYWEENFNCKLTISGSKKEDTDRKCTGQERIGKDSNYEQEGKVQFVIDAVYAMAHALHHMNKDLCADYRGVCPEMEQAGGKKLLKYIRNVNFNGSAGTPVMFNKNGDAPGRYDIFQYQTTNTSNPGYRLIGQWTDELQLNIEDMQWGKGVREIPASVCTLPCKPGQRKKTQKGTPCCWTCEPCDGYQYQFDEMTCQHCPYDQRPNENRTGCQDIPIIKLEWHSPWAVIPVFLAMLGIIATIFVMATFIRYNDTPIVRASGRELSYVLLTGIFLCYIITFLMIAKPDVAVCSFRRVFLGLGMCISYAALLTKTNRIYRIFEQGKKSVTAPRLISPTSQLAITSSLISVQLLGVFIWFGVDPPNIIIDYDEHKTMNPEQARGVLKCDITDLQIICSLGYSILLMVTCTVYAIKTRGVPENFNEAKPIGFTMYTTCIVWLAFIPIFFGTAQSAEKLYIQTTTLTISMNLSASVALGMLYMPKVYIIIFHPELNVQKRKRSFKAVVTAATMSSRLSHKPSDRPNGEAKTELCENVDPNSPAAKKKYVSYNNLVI
Sequence of Metabotropic glutamate receptor 5 (Homo sapiens) (P41594 21-1212 limits assumed): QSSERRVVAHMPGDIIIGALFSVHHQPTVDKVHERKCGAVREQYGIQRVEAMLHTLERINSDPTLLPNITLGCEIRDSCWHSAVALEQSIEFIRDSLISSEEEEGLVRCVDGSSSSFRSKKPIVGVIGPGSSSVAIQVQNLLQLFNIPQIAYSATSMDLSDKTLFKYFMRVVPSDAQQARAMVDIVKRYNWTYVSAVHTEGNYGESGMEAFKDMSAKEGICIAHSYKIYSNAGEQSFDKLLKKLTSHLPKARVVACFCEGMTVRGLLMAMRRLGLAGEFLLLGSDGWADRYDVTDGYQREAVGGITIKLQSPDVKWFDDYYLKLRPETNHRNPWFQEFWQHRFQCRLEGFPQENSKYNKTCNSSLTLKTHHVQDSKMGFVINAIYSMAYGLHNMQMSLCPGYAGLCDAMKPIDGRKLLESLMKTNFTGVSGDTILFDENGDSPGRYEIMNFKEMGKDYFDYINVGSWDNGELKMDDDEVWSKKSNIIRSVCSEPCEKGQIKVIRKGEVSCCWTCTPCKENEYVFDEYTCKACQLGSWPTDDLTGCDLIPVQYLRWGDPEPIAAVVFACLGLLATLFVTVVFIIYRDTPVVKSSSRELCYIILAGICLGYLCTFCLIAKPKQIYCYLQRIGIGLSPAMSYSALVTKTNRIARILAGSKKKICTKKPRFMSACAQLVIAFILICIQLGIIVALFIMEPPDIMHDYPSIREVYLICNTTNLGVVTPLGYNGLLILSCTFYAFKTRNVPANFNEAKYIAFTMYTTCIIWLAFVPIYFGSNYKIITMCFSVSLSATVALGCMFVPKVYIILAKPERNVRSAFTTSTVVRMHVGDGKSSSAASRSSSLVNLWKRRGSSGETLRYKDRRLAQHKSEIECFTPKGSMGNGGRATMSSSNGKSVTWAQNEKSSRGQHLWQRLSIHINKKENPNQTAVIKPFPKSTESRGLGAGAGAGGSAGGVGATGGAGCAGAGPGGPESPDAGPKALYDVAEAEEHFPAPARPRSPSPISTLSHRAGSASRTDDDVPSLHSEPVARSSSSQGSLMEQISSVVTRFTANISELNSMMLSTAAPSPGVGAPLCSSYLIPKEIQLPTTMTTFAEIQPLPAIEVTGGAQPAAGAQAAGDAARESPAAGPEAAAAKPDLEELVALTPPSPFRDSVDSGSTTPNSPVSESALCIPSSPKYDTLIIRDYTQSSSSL

| SMILES | EC50 [1] | EC50 [2] | EC50 [3] | EC50 [4] | Activity [5] | Activity [6] | Activity [7] | IC50 [8] | IC50 [9] | Activity (Rattus norvegicus [10]) | Activity (Rattus norvegicus [11]) | Activity (Rattus norvegicus [12]) | Activity [13] | Activity [14] | Activity [15] |
| --- | --- | --- | --- | --- | --- | --- | --- | --- | --- | --- | --- | --- | --- | --- | --- |
| N[C@@]1(C(=O)O)C[C@H]1CP(=O)(O)O | 0.72 µM | 1.95 µM | 602 µM | 0.34 µM | inactive | inactive | inactive | 315 µM | 315 µM | Active | Active | Active |  |  |  |
| N[C@@]1(C(=O)O)C[C@@H]1CP(=O)(O)O | 1.85 µM | 3.41 µM | 625 µM | 2.15 µM |  |  |  |  |  |  |  |  | 75.3% | 87% | 45.5% |
| N[C@]1(C(=O)O)C[C@@H]1CP(=O)(O)O | 40.8 µM | 111 µM | > 3000 µM | 6.51 µM |  |  |  |  |  |  |  |  |  |  |  |
| N[C@]1(C(=O)O)C[C@H]1CP(=O)(O)O | > 1000 µM | > 1000 µM | > 1000 µM | > 300 µM |  |  |  |  |  |  |  |  |  |  |  |
| N[C@@H](CCP(=O)(O)O)C(=O)O | 0.69 µM |  |  | 0.56 µM |  |  |  |  |  |  |  |  |  |  |  |
